High-throughput results deposited in PubChem BioAssay by The Scripps Research Institute Molecular Screening Center.
UHRF1 binding: UHRF1 methylated DNA binding inhibitors, primary screen, counter-screen for MBD2 inhibitor project, biochemical, TR-FRET, human UHRF1, single concentration; E3 ubiquitin-protein ligase UHRF1 (Homo sapiens), Q96T88; UHRF1 binding to methylated oligo; inhibition, % at 4.4 µM; hit rate 0.75% among 370,000; AID 687016, 2013; in the data active means inhibition above about 21%;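 further: UHRF1 SRA domain binding a hemimethylated CpG hairpin DNA probe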
RBBP9 inh: human RBBP9 inhibitors, primary screen, biochemical, fluorescence polarization, FP-Rh probe, HTS; Serine hydrolase RBBP9 (Homo sapiens), O75884; recombinant RBBP9; inhibition, % at 7.94 µM; hit rate 0.2% among 220,000; AID 1515, 2009;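 active means inhibition above the campaign mean of all tested compounds plus 3 SD, cut at about 14% in these data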
Target sequence (O75884 whole entry, looked up): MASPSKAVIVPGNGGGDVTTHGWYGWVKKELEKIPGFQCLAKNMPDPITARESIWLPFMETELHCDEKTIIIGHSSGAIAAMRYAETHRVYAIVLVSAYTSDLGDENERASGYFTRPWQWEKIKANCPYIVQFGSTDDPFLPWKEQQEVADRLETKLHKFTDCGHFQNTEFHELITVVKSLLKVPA
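System: RBBP9 protein | Quantity: 2.5 µM RBBP9 dispensing solution, before mixing | Reagent: FP-Rh probe, 375 nM dispensing solution | Timing: Enzyme-compound preincubation 30 min, then probe labeling 45 min, 25 °C | Measured by: Fluorescence polarization | Read-out: % inhibition | Replication: One well per compound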
PRMT1 FP inh: PRMT1 methyltransferase inhibitors, primary screen, biochemical, fluorescence polarization | Protein arginine N-methyltransferase 1 (Homo sapiens), Q99873 | recombinant PRMT1, activity-based probe fluorescence polarization | inhibition, % at 2.79 µM | hit rate 1.3% among 370,000;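 active means inhibition above about 21% made by adding two undisclosed values, limit read from the data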
LEDGF integ inh: blockers of LEDGF/p75-dependent integrase strand transfer – biochemical, TR-FRET, high throughput, primary screen. TR-FRET IN-LEDGF/p75 DNA integration, Eu/Cy5. inhibition, % at 3.7 µM. hit rate 0.64% among 370,000. AID 743269, 2014;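 active means inhibition above the screen-wide mean plus 3 SD, cut at about 13% in these data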;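 further: signal is the Cy5 over europium emission ratio at 671 and 618 nm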
MBD2 inh: inhibitors of MBD2 binding to methylated DNA, primary screen, biochemical, TR-FRET, DNA-binding domain, human; Methyl-CpG-binding domain protein 2 (Homo sapiens), Q9UBB5; MBD2 binding to methylated oligonucleotide; inhibition, % at 4.4 µM; hit rate 0.31% among 370,000; in the data active means inhibition above about 13%
ABHD5 PLIN5 PPI: ABHD5-PLIN5 interaction inhibitors, primary screen, cell lysate, split luciferase complementation, luminescence. Perilipin-5 (Homo sapiens) + 1-acylglycerol-3-phosphate O-acyltransferase ABHD5 (Homo …. Split G. princeps luciferase complementation, 4 h. inhibition, % at 4 µM. hit rate 0.78% among 360,000;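 active means inhibition above the mean inhibition across every tested compound plus 3 SD, cut at about 22% in these data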
IN multimer up: HIV-1 IN multimer formation enhancers, counter-screen for LEDGF/p75 integration inhibitor project, biochemical, TR-FRET; shares compounds with LEDGF integ inh; TR-FRET HIV-1 integrase multimerization; activation, % at 7.7 µM; hit rate 17% among 2,000; AID 1053131, 2014; in the data active means activation above about 8.9%
TR-FRET interf: TR-FRET optical interference artefacts, confirmation, artefact control for LEDGF/p75-dependent integration inhibitor project, biochemical, HIV-1 IN multimerization. shares compounds with LEDGF integ inh. TR-FRET optical interference counterscreen. inhibition, % at 7.7 µM. 2,000 tested, under 10 active;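 active means inhibition above the mean over all tested compounds plus 3 SD, which no compound reached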
IN-LEDGF confirm: inhibitors of HIV-1 IN-LEDGF/p75 DNA integration, confirmation, biochemical, TR-FRET; shares compounds with LEDGF integ inh; TR-FRET LEDGF/p75-dependent HIV-1 integration; AID 1053136, 2014; inhibition, % at 3.7 µM; hit rate 36% among 2,000; in the data active means inhibition above about 14%
A number is an active result; . = inactive; / = no result shown. A selection: hits, their analogues and other compounds. The true share with any hit is near 3.1%.

SMILES	UHRF1 binding	RBBP9 inh	PRMT1 FP inh	LEDGF integ inh	MBD2 inh	ABHD5 PLIN5 PPI	IN multimer up	TR-FRET interf	IN-LEDGF confirm
O=[N+]([O-])c1cc(Cc2ccccc2)cc(C=Nc2ccc(N3CCOCC3)cc2)c1O	/	.	/	/	/	.	/	/	/
Cc1ccc(C(=O)NNC(=O)C2CCN(c3nccc(C)n3)CC2)cc1	.	.	.	18.4	.	.	.	.	.
O=C(CSc1nnc(-c2cccnc2)n1-c1ccc(Cl)cc1)Nc1ccccc1-c1ccccc1	.	/	.	.	.	/	/	/	/
CCCCCCCCN1C(=O)[C@@H](CC(=O)NCC2CCCCC2)C[C@@]2(C(=O)OC)C1=C[C@H](C(C)(C)C)O[C@@H]2C	.	/	.	.	.	/	/	/	/
CN(C)c1ccc(/C=C/C(=O)c2cccnc2)cc1	.	.	.	.	.	.	/	/	/
CCN1/C(=C/C=C/c2sc3ccccc3[n+]2CC)Sc2ccccc21	/	/	/	/	/	.	/	/	/
Cc1ccc(N=Cc2cccc(O)c2O)c(C)c1	.	.	.	31	.	.	.	.	75
C/C(CC(=O)Nc1ccccn1)=N\NC(=O)c1ccccc1O	.	/	.	38	.	.	.	.	46
CCn1c(CSc2nc3ccccc3[nH]2)nc2cc(C(=O)O)ccc21	.	.	.	.	.	.	/	/	/
COC(=O)[C@H]1C[C@@]2(C)c3ccccc3N(C(=O)OC(C)(C)C)[C@H]2N1C(=O)OC(C)(C)C	.	/	.	.	.	/	/	/	/
O=C(OC12CCCN(C1)/C(=C/c1cccc(Cl)c1)C2)c1ccccc1 (stereo not drawn)	.	/	.	.	.	/	/	/	/
COC[C@H]1CCCN1c1ccc2c(c1)OCCCN(C1CC1)S2(=O)=O	.	/	.	.	.	/	/	/	/
COc1cc2c(c(OC)c1)C(c1cccc(OC)c1OC)CC(=O)N2 (stereo not drawn)	.	.	.	16.9	.	.	.	.	.
Cc1ccc(-c2nnc(SCC(=O)c3ccc(O)c(O)c3)n2-c2ccc(Cl)cc2)cc1	.	/	.	.	.	/	/	/	/
C[C@@H]1CC(=O)NN=C1c1ccc(NN=C(C#N)C#N)cc1	.	/	.	.	.	/	/	/	/
COC(=O)c1ccc2nc(-c3ccc(C)cc3)c(Cc3cccc(Cl)c3)n2c1	.	/	.	.	.	.	/	/	/
O=C1NC(=O)/C(=C\c2ccc(O)cc2O)S1	.	.	.	20	.	.	48	.	66
CSC1=NC2C(N1)N(C)C(=O)N2C (stereo not drawn)	.	.	.	35	.	.	.	.	.
CCC(=O)c1ccc(OCC(=O)NC2CCN(Cc3ccccc3)CC2)cc1	.	/	.	.	.	.	/	/	/
Cc1cc2cc(CNC(=O)c3cc4ccccc4o3)ccc2n1C	/	.	/	/	/	/	/	/	/
Cc1nnc(N/N=C/c2ccc(Br)cc2)n1N	.	/	.	47	.	.	.	.	.
Cc1ccccc1N=Cc1cccc(O)c1O	/	.	/	/	/	.	/	/	/
O=C(O)c1cc(-c2ccccc2)nc(-c2ccccc2)c1	.	/	.	15	.	.	.	.	.
Cc1ccc(O)c(N=Cc2cc(Cc3ccccc3)cc([N+](=O)[O-])c2O)c1	.	.	.	19.4	.	.	.	.	45.8
